Assay [1] concerns Mus musculus. Nature of the assay: Protection against APAP induced liver injury in mouse assessed as liver centrilobular necrosis at 250 mg/kg, ip administered at 2.5 hrs. Type of assay: functional, organism-based.
The subject of assay [2] is Mus musculus. Nature of the assay: Protection against APAP induced liver injury in mouse assessed as liver centrilobular necrosis at 250 mg/kg, ip administered at 1.5 hrs. It counts as functional. In short, it runs like this: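 Wild-type mice were given APAP orally. NAC at 250 mg/kg was then injected intraperitoneally at 1.5, 2.5 or 3.5 h after APAP. Liver centrilobular necrosis was then assessed.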

Assay [3] has as its system Mus musculus. Nature of the assay: Protection against APAP induced liver injury in mouse assessed as decrease in ALT level at 250 mg/kg, ip administered at 2.5 hrs. It counts as functional, organism-based. As to conditions: Serum.
In assay [4] the test system is Mus musculus. Nature of the assay: Protection against APAP induced liver injury in mouse assessed as decrease in ALT level at 250 mg/kg, ip administered at 1.5 hrs. It counts as functional, organism-based. As to conditions: Serum.
The test system of assay [5] is Mus musculus. Nature of the assay: Protection against APAP induced liver injury in mouse assessed as liver centrilobular necrosis at 250 mg/kg, ip administered at 3.5 hrs. It counts as functional, organism-based.
The target of assay [6] is T1, Serine/threonine-protein kinase 3 (Homo sapiens, UniProt Q13188).
T1 sequence (Q13188 whole entry): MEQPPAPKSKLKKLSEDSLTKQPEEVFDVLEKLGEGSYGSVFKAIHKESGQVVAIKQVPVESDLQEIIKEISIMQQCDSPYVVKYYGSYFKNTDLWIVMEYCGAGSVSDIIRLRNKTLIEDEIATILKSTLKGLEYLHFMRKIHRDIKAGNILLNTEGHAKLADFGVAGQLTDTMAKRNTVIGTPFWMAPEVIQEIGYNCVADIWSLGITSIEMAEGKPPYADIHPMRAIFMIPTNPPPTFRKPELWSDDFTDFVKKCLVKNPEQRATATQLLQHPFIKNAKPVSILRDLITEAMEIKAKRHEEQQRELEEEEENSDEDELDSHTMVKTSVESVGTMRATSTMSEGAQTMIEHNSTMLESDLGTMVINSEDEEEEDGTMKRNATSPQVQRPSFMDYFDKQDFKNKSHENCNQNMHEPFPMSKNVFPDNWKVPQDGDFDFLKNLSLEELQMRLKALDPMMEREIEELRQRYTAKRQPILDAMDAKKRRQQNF
Nature of the assay: Inhibition of recombinant His-tagged full-length MST2 (unknown origin) expressing in Escherichia coli assessed as GST-tagged MOB1a phosphorylation level incubated for 30 mins by immunoblot analysis.

Active and inactive are the calls of the source. The calls are words filed in the database; no cut-off is given here.

`CC(=O)N[C@@H](CS)C(=O)O` [ACETYLCYSTEINE]: the result in assay [1] and in assay [5] was inactive. Moreover, the result in assay [2], in assay [3] and in assay [4] was Active. Further, the Activity in assay [2] (record 2) is recorded as 80%.

As usually defined, the IC50 is the concentration that inhibits the measured activity by half. As to `CSc1ccc(Nc2ncc3c(n2)N(C)c2ccsc2C(=O)N3C)cc1`, the IC50 in assay [6] was 1160 nM.

On to `CN1C(=O)c2sccc2N(C)c2nc(Nc3ccc(S(=O)(=O)NC4CC4)cc3)ncc21`, for which, in assay [6], the IC50 is 207 nM.

`CN1CCC(NS(=O)(=O)c2ccc(Nc3ncc4c(n3)N(C)c3ccsc3C(=O)N4C)cc2)CC1`: in assay [6], the IC50 worked out at 3840 nM.

On to `CN1C(=O)c2sccc2N(C)c2nc(Nc3ccc(S(C)(=O)=O)cc3)ncc21`, for which the concentration for half-maximal inhibition (IC50) in assay [6] turned out to be 596 nM.
